ChEMBL document CHEMBL4145674, “Discovery of 3-Benzyl-1-( trans-4-((5-cyanopyridin-2-yl)amino)cyclohexyl)-1-arylurea Derivatives as Novel and Selective Cyclin-Dependent Kinase 12 (CDK12) Inhibitors” (J Med Chem, 2018)
≈ marks a conversion by molar mass, not a printed value. Calls of active or inactive are those of the source. The rule behind the calls is not given here.

What was measured:
CDK8/Cyclin C = CDK8/Cyclin C (Homo sapiens, UniProt P49336); assay: Inhibition of GST-tagged human CDK8/CycC (04 to 109 residues) using kinase tracer 236 probe incubated for 60 mins by TR-FRET assay; format: protein-complex assay
CDK9/cyclin T1 = CDK9/cyclin T1 (Homo sapiens, UniProt P50750); format: protein-complex assay
CDK12/Cyclin K = CDK12/Cyclin K (Homo sapiens, UniProt Q9NYV4); assay: Inhibition of N-terminal FLAG-tagged human full-length CDK12 (1 to 1490 residues)/N-terminal His-tagged CycK (1 to 580 residues) expressed in Sf9 cells assessed as reduction in ATP-dependent ULight-4E-BP1 (Thr37/Thr46) substrate peptide phosphorylation pre-incubated for 60 mins by LANCE Ultra assay
CDK2/Cyclin A2 = CDK2/Cyclin A2 (Homo sapiens, UniProt P24941); assay: Inhibition of GST-tagged human CDK2/CCNA2 (04 to 103 residues) pre-incubated for 5 mins before addition of histone H1 substrate and [gamma-33P]ATP and measured after 20 mins by radiometric assay; format: protein-complex assay
In short: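 GST-CDK2/CCNA2 at 1.8 mU/well in 25 mM HEPES pH 7.5, 10 mM Mg acetate, 1 mM DTT. Compound and enzyme together 5 min at room temperature before ATP start. Final levels: histone H1 1 μg/well, [γ-33P]ATP 500 nM. Reaction 20 min at room temperature, stopped with 10% TCA. Filter capture, phosphoric acid wash, scintillation counting. IC50 reported.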

CDK7/Cyclin H/MNAT1 = CDK7/Cyclin H/MNAT1 (Homo sapiens, UniProt P50613)
[1] = Solubility in aqueous buffer solution at pH 6.8 by UV absorbance spectroscopy; format: physicochemical
In short: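 Compound in DMSO spiked into aqueous buffer pH 6.8 and incubated. Precipitate removed by filtration, dissolved compound quantified by UV absorbance of the filtrate.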

[2] = Partition coefficient between 1-octanol and aqueous buffer, log D of the compound at pH 7.4 buffer by chromatography; format: physicochemical; conditions: 1-octanol/aqueous buffer
In short: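 log D as octanol/buffer partition at pH 7.4, determined chromatographically.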

Homo sapiens = species on record: Homo sapiens; assay: Selectivity index, ratio of IC50 for inhibition of GST-tagged human CDK2/CCNA2 (04 to 103 residues) to IC50 for inhibition of N-terminal FLAG-tagged human full-length CDK12 (1 to 1490 residues)/N-terminal His-tagged CycK (1 to 580 residues) expressed in Sf9 cells
In short: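 Ratio of two IC50s. CDK2/CCNA2: radiometric assay, 1.8 mU/well enzyme, histone H1 (1 μg/well), 500 nM [γ-33P]ATP, 5 min compound preincubation, 20 min at room temperature, TCA stop, filter-bound counts. In-house CDK12/CycK (30 nM): LANCE TR-FRET, ULight-4E-BP1 peptide 150 nM, ATP 10 μM, HEPES pH 7.5, 60 min preincubation, EDTA/Eu-antibody stop.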

[3] = Permeability of the compound at 10 umol/L incubated for 3 hrs by LC/MS/MS detection based PAMPA method; format: ADME; conditions: read-out: permeability
In short: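 PAMPA: donor buffer pH 7.4 holding 10 μmol/L compound; acceptor filter coated with GIT-0 lipid, acceptor sink buffer. 3 h at room temperature. Compound in donor and acceptor wells quantified by LC/MS/MS.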

[4] = target: T1, Serine/threonine-protein kinase TAO1 (Homo sapiens) (UniProt Q7L7X3); assay: Inhibition of N-terminal GST tagged recombinant human TAOK1 (1 to 314 residues) expressed in baculovirus infected Sf9 cells at 1 uM
T1 sequence (whole entry): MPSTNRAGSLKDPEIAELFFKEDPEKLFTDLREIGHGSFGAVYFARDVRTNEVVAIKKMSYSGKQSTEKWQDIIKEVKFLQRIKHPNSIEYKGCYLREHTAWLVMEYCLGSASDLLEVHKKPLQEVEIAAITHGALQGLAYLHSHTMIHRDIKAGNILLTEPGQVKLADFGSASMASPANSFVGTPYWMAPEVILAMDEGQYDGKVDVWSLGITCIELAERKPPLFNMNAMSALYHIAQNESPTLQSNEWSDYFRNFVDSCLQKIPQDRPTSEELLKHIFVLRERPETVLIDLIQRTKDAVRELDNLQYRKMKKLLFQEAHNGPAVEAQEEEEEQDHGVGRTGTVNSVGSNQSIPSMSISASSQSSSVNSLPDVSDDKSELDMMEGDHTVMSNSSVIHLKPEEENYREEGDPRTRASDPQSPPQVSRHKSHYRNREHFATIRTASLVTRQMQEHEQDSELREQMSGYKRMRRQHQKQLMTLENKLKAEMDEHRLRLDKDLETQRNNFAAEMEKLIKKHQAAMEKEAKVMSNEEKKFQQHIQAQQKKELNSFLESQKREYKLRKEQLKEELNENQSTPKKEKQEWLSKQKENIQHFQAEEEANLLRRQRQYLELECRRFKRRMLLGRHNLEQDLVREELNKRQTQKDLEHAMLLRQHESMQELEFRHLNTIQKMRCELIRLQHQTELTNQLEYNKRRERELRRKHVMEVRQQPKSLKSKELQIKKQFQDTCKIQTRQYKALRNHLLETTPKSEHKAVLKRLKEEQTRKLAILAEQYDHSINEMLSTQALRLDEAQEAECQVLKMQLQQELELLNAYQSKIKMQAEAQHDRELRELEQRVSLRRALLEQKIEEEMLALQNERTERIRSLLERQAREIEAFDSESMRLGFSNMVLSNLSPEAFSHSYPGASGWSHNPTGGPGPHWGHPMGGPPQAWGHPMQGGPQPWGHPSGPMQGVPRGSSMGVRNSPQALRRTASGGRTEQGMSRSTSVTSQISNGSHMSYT

[5] = target: STE20/SPS1-related proline-alanine-rich protein kinase (Homo sapiens) (UniProt Q9UEW8); assay: Inhibition of N-terminal His tagged recombinant full-length human STK39 expressed in baculovirus infected Sf9 cells at 1 uM
SK-BR-3 = assay: Growth inhibition of human SK-BR-3 cells incubated for 72 hrs by cell-titer-Glo luminescent cell viability assay; format: functional; conditions: SK-BR-3, 72 h
In short: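 SK-BR-3 (ATCC) kept in medium with 10% FBS, penicillin and streptomycin, subcultured every 3 days. 3 × 10^3 cells seeded, left overnight, then compound diluted in culture medium added. Viability by CellTiter-Glo luminescence after 72 h.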

[6] = target: Cyclin-dependent kinase 12 (Homo sapiens, UniProt Q9NYV4); assay: Time dependent inhibition of human CDK12 incubated for 0 to 5 hrs using ULight-4E-BP1 (Thr37/Thr46) substrate by LANCE system based assay
[7] = target: T2, Dual specificity tyrosine-phosphorylation-regulated kinase 2 (Homo sapiens) (UniProt Q92630); assay: Inhibition of N-terminal GST tagged recombinant full-length human DYRK2 expressed in Escherichia coli at 1 uM
T2 sequence (whole entry): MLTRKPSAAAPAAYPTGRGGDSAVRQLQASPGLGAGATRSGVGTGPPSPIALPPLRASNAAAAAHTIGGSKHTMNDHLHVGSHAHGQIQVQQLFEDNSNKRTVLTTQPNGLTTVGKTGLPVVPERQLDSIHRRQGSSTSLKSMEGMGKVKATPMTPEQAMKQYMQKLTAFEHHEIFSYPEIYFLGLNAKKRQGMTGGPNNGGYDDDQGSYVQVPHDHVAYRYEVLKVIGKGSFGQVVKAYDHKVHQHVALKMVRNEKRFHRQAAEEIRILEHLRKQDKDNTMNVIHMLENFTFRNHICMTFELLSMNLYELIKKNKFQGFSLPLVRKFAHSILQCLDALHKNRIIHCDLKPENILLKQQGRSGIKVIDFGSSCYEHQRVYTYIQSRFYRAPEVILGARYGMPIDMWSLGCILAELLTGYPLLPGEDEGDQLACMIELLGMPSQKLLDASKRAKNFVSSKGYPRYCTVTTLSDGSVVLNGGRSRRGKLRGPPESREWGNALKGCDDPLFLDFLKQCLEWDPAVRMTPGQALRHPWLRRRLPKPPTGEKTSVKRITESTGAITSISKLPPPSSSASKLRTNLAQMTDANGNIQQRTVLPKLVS

CDK9/cyclin T1, sequence (O60563 whole entry, the tested form may be a part): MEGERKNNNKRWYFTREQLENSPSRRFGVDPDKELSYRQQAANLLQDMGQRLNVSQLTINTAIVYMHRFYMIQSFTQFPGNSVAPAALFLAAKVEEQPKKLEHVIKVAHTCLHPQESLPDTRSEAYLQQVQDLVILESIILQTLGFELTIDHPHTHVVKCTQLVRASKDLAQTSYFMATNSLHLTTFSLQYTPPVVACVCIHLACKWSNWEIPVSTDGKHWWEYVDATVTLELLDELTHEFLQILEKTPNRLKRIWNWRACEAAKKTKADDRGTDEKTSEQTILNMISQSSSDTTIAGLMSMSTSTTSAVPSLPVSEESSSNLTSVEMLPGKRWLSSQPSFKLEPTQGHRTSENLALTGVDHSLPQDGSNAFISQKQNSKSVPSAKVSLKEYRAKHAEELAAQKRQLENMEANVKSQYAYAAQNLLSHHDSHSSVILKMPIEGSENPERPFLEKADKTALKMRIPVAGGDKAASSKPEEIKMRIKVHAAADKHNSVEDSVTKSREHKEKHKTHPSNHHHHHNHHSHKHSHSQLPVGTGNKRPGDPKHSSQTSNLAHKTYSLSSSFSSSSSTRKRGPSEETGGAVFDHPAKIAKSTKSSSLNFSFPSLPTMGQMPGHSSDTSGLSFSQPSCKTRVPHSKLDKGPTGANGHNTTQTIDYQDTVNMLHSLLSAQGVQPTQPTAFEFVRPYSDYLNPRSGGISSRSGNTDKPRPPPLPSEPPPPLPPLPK
CDK9/cyclin T1, sequence (P50750 whole entry, the tested form may be a part): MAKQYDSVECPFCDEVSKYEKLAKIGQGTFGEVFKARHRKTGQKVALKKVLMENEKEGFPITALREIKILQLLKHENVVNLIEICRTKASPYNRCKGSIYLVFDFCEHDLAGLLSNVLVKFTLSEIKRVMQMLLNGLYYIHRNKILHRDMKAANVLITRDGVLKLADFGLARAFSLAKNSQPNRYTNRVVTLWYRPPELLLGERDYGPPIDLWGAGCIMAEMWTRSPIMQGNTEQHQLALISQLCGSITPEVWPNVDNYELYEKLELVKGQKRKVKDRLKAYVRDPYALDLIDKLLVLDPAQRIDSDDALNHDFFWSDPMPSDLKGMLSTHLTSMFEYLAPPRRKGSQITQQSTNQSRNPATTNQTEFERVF
CDK12/Cyclin K, sequence (O75909 whole entry, the tested form may be a part): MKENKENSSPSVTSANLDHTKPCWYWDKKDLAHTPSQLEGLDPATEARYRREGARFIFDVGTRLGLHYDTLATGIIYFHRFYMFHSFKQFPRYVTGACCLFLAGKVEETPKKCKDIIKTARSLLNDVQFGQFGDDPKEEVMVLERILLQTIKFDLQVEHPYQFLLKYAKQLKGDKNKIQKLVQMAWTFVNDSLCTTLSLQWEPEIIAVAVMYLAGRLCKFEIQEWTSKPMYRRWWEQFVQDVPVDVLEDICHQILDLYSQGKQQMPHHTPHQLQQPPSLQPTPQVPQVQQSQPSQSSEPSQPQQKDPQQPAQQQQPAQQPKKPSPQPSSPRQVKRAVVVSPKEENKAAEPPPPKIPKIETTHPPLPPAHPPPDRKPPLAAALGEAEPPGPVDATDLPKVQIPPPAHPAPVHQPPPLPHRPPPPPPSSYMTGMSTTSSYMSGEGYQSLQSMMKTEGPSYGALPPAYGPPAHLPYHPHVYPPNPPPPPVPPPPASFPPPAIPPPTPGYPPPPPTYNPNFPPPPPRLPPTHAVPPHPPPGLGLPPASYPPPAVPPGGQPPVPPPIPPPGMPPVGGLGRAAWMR
CDK12/Cyclin K, sequence (Q9NYV4 whole entry, the tested form may be a part): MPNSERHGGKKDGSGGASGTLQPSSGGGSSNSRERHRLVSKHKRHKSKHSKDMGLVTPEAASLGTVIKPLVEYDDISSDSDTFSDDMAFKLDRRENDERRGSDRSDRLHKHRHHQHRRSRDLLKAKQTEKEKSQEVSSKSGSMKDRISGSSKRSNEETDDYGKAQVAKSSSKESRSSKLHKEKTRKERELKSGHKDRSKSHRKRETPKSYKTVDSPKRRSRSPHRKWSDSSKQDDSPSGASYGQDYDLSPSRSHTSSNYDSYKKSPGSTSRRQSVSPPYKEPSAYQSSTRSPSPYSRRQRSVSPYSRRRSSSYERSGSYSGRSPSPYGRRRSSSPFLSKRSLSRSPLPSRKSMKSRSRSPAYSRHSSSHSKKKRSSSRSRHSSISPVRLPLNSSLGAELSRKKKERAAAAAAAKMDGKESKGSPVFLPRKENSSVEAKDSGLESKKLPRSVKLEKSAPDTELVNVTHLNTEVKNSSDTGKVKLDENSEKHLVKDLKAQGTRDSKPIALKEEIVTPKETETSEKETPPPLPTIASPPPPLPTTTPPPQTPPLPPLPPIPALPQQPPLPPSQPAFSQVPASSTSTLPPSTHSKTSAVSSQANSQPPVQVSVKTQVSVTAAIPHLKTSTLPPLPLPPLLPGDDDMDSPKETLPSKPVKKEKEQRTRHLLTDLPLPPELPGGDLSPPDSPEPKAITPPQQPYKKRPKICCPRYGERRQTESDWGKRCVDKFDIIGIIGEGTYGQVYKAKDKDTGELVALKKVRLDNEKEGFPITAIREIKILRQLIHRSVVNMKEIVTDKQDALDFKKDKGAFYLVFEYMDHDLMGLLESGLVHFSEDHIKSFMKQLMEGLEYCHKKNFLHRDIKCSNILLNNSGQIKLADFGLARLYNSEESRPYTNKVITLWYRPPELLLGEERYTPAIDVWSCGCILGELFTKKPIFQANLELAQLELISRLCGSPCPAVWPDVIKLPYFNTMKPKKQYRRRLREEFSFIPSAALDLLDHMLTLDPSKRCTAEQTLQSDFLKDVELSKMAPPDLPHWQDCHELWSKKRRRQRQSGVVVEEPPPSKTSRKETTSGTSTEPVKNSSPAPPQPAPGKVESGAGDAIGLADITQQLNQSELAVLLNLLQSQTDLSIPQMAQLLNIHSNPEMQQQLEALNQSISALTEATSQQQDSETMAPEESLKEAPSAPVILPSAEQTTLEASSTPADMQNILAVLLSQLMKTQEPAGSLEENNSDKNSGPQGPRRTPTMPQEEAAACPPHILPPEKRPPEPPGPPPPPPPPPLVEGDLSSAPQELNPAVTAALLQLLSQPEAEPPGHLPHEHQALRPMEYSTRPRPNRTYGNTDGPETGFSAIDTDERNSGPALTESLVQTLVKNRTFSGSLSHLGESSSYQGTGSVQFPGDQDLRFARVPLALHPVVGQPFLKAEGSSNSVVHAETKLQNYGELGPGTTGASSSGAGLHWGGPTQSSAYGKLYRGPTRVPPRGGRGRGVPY
CDK8/Cyclin C, sequence (P49336 whole entry, the tested form may be a part): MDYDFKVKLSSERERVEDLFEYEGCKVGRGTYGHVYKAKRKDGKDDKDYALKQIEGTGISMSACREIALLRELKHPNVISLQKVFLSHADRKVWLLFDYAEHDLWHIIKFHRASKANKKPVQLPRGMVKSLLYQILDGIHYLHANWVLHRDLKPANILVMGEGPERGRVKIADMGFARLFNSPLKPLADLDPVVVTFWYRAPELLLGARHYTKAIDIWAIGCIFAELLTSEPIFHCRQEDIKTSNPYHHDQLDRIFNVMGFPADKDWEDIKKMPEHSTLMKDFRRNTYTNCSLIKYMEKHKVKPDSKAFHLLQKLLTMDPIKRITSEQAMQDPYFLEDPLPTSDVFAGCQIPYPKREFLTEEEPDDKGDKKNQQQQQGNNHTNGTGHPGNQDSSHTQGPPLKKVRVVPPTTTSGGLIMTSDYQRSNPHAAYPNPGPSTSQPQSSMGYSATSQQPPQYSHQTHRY
CDK8/Cyclin C, sequence (P24863 whole entry, further chain, the tested form may be a part): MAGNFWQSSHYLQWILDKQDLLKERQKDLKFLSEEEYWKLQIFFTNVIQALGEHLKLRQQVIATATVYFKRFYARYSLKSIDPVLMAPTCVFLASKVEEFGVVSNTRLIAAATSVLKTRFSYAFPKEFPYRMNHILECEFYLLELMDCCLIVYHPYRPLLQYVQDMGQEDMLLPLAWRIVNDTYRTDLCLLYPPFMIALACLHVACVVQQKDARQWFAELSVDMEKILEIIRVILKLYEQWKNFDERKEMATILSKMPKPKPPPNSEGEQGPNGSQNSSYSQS
CDK7/Cyclin H/MNAT1, sequence (P51946 whole entry): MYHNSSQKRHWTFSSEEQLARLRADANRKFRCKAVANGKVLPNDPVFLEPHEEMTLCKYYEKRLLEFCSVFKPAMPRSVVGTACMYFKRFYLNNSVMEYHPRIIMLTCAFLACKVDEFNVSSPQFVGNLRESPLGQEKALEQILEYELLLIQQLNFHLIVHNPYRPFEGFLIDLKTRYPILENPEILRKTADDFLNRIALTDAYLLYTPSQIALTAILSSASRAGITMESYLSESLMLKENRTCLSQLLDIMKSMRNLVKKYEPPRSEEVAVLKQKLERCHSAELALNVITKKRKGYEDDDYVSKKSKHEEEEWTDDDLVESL
CDK7/Cyclin H/MNAT1, sequence (P50613 whole entry): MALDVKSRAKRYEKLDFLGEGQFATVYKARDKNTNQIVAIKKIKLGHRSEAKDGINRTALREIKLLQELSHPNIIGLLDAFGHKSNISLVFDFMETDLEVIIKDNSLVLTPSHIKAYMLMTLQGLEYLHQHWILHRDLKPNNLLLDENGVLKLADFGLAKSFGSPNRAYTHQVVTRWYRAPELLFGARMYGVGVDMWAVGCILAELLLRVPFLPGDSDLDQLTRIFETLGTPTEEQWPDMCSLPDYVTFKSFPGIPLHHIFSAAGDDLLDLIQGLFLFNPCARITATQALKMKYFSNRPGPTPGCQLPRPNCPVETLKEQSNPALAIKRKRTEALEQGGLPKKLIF
CDK7/Cyclin H/MNAT1, sequence (P51948 whole entry, further chain): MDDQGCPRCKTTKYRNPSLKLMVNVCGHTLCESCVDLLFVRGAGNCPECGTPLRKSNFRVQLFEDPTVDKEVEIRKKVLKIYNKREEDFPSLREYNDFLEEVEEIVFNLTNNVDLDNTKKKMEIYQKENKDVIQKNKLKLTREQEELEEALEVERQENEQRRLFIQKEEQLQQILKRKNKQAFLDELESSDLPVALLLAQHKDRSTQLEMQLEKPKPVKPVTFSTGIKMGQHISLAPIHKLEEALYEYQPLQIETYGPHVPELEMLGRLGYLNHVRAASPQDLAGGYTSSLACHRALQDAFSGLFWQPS
Cyclin-dependent kinase 12, sequence (Q9NYV4 whole entry, looked up): as the sequence (Q9NYV4 whole entry, the tested form may be a part) above

| SMILES | IC50 (CDK12/Cyclin K) [nM] | IC50 (CDK2/Cyclin A2) [nM] | further results |
| --- | --- | --- | --- |
| Cn1cc(-c2ccc(S(=O)(=O)N3CCC(Nc4ccc(C#N)cn4)CC3)cc2)cn1 | 360 | 10 | IC50 (CDK8/Cyclin C): > 10000 nM; IC50 (CDK9/cyclin T1): > 30000 nM; IC50 (CDK7/Cyclin H/MNAT1): > 10000 nM |
| CN(c1ccc(C#N)cn1)C1CCN(S(=O)(=O)c2ccc(-c3cnn(C)c3)cc2)CC1 | > 30000 | 68000 | – |
| COc1ccc(NC2CCN(S(=O)(=O)c3ccc(-c4cnn(C)c4)cc3)CC2)nc1 | > 30000 | 21000 | – |
| Cn1cc(-c2ccc(N(C(=O)OCc3ccccc3)[C@H]3CC[C@H](Nc4ccc(C#N)cn4)CC3)cc2)cn1 | 640 | 2500 | – |
| Cn1cc(-c2ccc(S(=O)(=O)N3CCC(Nc4cccc(C#N)n4)CC3)cc2)cn1 | > 30000 | 46000 | – |
| N#Cc1ccc(N[C@H]2CC[C@H](N(C(=O)NCc3ccccc3)c3ccccc3)CC2)nc1 | 63 | 56000 | solubility [1]: 4 µg/mL (≈ 9.4 µM); IC50 (CDK9/cyclin T1): > 30000 nM; chromatographic logD [2]: 3.3 |
| Cn1cc(-c2ccc(S(=O)(=O)N3CCC(Nc4ccc(C#N)cc4)CC3)cc2)cn1 | > 30000 | – | – |
| N#Cc1ccc(N[C@H]2CC[C@H](N(C(=O)NCc3ccccc3)c3ccc(-c4cccnc4)cc3)CC2)nc1 | 59 | > 100000 | solubility [1]: 0.67 µg/mL (≈ 1.33 µM); Papp at 3 h, 10 µM [3]: 28 ×10⁻⁶ cm/s; IC50 (CDK9/cyclin T1): > 30000 nM; chromatographic logD [2]: 3 |
| Cn1cc(-c2ccc(S(=O)(=O)N3CCC(Nc4cc(C#N)ccn4)CC3)cc2)cn1 | > 30000 | 32 | – |
| Cn1cc(-c2ccc(N(C(=O)NCc3ccccc3)[C@H]3CC[C@H](Nc4ccc(C#N)cn4)CC3)cc2)ccc1=O | – | – | solubility [1]: 7.7 µg/mL (≈ 14.5 µM); Papp at 3 h, 10 µM [3]: 27.3 ×10⁻⁶ cm/s; IC50 (CDK8/Cyclin C): > 10000 nM; inhibition [4]: > 80%; inhibition [5]: > 80%; IC50 (CDK9/cyclin T1): 16000 nM; GI50 (SK-BR-3): 800 nM; TDI [6]: inactive; IC50 (CDK7/Cyclin H/MNAT1): > 10000 nM; chromatographic logD [2]: 2.4; inhibition [7]: > 80% |
| COC(=O)N(c1ccc(-c2cnn(C)c2)cc1)[C@H]1CC[C@H](Nc2ccc(C#N)cn2)CC1 | 200 | 1600 | – |
| Cn1cc(-c2ccc(N(C(=O)NCC3CCCCC3)[C@H]3CC[C@H](Nc4ccc(C#N)cn4)CC3)cc2)cn1 | 99 | > 100000 | – |
| CN(C)C/C=C/C(=O)Nc1ccc(C(=O)N2CCC[C@@H](Nc3ncc(Cl)c(-c4c[nH]c5ccccc45)n3)C2)cc1 | – | – | TDI [6]: Active |
| Cn1cc(-c2ccc(C(=O)N3CCC(Nc4ccc(C#N)cn4)CC3)cc2)cn1 | 23000 | – | – |
| Cn1cc(-c2ccc(N([C@H]3CC[C@H](Nc4ccc(C#N)cn4)CC3)S(C)(=O)=O)cc2)cn1 | 110 | 31 | – |
| CCNC(=O)N(c1ccc(-c2cnn(C)c2)cc1)[C@H]1CC[C@H](Nc2ccc(C#N)cn2)CC1 | 460 | 4800 | – |
| Cn1cc(-c2ccc(CN3CCC(Nc4ccc(C#N)cn4)CC3)cc2)cn1 | 16000 | – | – |

The next lines start with results.

| IC50 (CDK12/Cyclin K) [nM] | IC50 (CDK2/Cyclin A2) [nM] | SMILES | further results |
| --- | --- | --- | --- |
| 8600 | 9800 | Cn1cc(-c2ccc(N[C@H]3CC[C@H](Nc4ccc(C#N)cn4)CC3)cc2)cn1 | – |
| 1800 | 5.8 | Cn1cc(-c2ccc(S(=O)(=O)N3CCC(Nc4ccc(C(F)(F)F)cn4)CC3)cc2)cn1 | – |
| 160 | 2900 | Cn1cc(-c2ccc(N(C(=O)CCc3ccccc3)[C@H]3CC[C@H](Nc4ccc(C#N)cn4)CC3)cc2)cn1 | – |
| 63 | > 100000 | Cn1cc(-c2ccc(N(C(=O)NCc3ccccc3)[C@H]3CC[C@H](Nc4ccc(C#N)cn4)CC3)cc2)cn1 | solubility [1]: 0.33 µg/mL (≈ 0.653 µM); Ratio IC50 (Homo sapiens): > 800; Papp at 3 h, 10 µM [3]: 28.8 ×10⁻⁶ cm/s; IC50 (CDK9/cyclin T1): > 30000 nM; chromatographic logD [2]: 2.8 |
| 13 | 24 | CC(=O)N(c1ccc(-c2cnn(C)c2)cc1)[C@H]1CC[C@H](Nc2ncc3ccccc3n2)CC1 | – |
| > 30000 | > 100000 | CC(=O)N(c1ccc(-c2cnn(C)c2)cc1)[C@H]1CC[C@@H](Nc2ccc(C#N)cn2)CC1 | – |
| > 30000 | 1200 | Cn1cc(-c2ccc(S(=O)(=O)N3CCC(Nc4ccccn4)CC3)cc2)cn1 | – |
| 44 | > 100000 | Cn1ccc(-c2ccc(N(C(=O)NCc3ccccc3)[C@H]3CC[C@H](Nc4ccc(C#N)cn4)CC3)cc2)cc1=O | solubility [1]: < 0.08 µg/mL; Papp at 3 h, 10 µM [3]: 24.7 ×10⁻⁶ cm/s; IC50 (CDK9/cyclin T1): > 30000 nM; chromatographic logD [2]: 2.3 |
| 130 | 470 | CC(=O)N(c1ccc(-c2cnn(C)c2)cc1)[C@H]1CC[C@H](Nc2ccc(C#N)cn2)CC1 | – |
| 310 | 27000 | Cn1c(-c2ccc(N(C(=O)NCc3ccccc3)[C@H]3CC[C@H](Nc4ccc(C#N)cn4)CC3)cc2)cccc1=O | solubility [1]: < 0.09 µg/mL; IC50 (CDK9/cyclin T1): > 30000 nM; chromatographic logD [2]: 2.6 |
| 250 | 18000 | Cn1cccc(-c2ccc(N(C(=O)NCc3ccccc3)[C@H]3CC[C@H](Nc4ccc(C#N)cn4)CC3)cc2)c1=O | solubility [1]: 4.7 µg/mL (≈ 8.82 µM); IC50 (CDK9/cyclin T1): 15000 nM; chromatographic logD [2]: 2.7 |
